In ChEMBL document CHEMBL3227917, “Structure-activity relationships of dimeric Catharanthus alkaloids. 2. Experimental antitumor activities of N-substituted deacetylvinblastine amide (vindesine) sulfates” (J Med Chem, 1979) one finds inhibition in vivo, Activity and survival data, which are given here for six compounds.

Data set [1] can be described thus: Antitumor activity against mouse Gardner lymphosarcoma allografted in C3H mouse assessed as tumor growth inhibition at 0.10 mg/kg, ip administered daily for 8 to 10 days. It is filed as functional. As to conditions: route intraperitoneal, read-out: TGI. The procedure, abridged:
(§1)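 Gardner lymphosarcoma in C3H mice; sulfate salts unless noted, given ip daily for 8–10 days, treatment starting 8 days after tumor implantation. Tumor growth inhibition scored as –, 0–25%; +, 26–50%; ++, 51–75%; +++, 76–100%; T, lethal to ≥5 of 10 animals per group. Average of one or more tests.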

The nature of data set [2]: Antitumor activity against mouse Gardner lymphosarcoma allografted in C3H mouse assessed as tumor growth inhibition at 0.20 mg/kg, ip administered daily for 8 to 10 days. Format: functional. The settings on record: route intraperitoneal, read-out: TGI. The procedure, abridged: as §1
The nature of data set [3]: Antitumor activity against mouse Ridgway osteogenic sarcoma allografted in AKR mouse assessed as tumor growth inhibition at 0.20 mg/kg, ip administered daily for 8 to 10 days compound treatment commenced 8 days after tumor implantation. It is filed as functional. As to conditions: route intraperitoneal, read-out: TGI.
Data set [4] can be described thus: Antitumor activity against mouse Gardner lymphosarcoma allografted in C3H mouse assessed as tumor growth inhibition at 0.05 mg/kg, ip administered daily for 8 to 10 days. Format: functional. As to conditions: route intraperitoneal, read-out: TGI. The procedure, abridged:
as §1

Data set [5] deals with Mus musculus. Briefly: Toxicity in AKR mouse allografted with mouse Ridgway osteogenic sarcoma assessed as lethality at 0.40 mg/kg, ip administered daily for 8 to 10 days compound treatment commenced 8 days after tumor implantation. It is filed as organism-based. Also on record: dose 0.4 mg/kg, route intraperitoneal. As to conditions: in vivo, 0.4 mg/kg. Summed up:
(§2)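 Tumor-bearing mice given sulfate salts ip daily for 8–10 days; values are the average of one or more tests. Toxic means lethal to ≥5 of 10 animals per group.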

For data set [6], the system named is Mus musculus. The data set can be described thus: Toxicity in C3H mouse allografted with mouse Gardner lymphosarcoma assessed as lethality at 0.40 mg/kg, ip administered daily for 8 to 10 days. Also on record: dose 0.4 mg/kg, route intraperitoneal. Format: organism-based. As to conditions: in vivo, 0.4 mg/kg. Summed up: as §2
Data set [7] relates to CHO. The data set can be described thus: Mitotic arrest in CHO cells assessed as increase in cell accumulation at 0.02 ug/ml. It is filed as functional, Cricetulus griseus. Summed up:
(§3)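 Chinese hamster ovary cells in tissue culture, scored for mitotic arrest as increase in cells in mitotic arrest over control: +++, 40–50%; ++, 15–40%; +, 10–15%; ±, 7–10%; –, 3–7%. Cytotoxicity noted separately.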

For data set [8], the system named is CHO. Briefly: Mitotic arrest in CHO cells assessed as increase in cell accumulation at 0.2 ug/ml. It is filed as functional, Cricetulus griseus. Summed up:
as §3

Data set [9] concerns Mus musculus. Briefly: Toxicity in C3H mouse allografted with mouse Gardner lymphosarcoma assessed as lethality at 0.5 mg/kg, ip administered daily for 8 to 10 days. Format: organism-based. Also on record: dose 0.5 mg/kg, route intraperitoneal. As to conditions: in vivo. Summed up: as §2
The subject of data set [10] is CHO. The data set can be described thus: Mitotic arrest in CHO cells assessed as increase in cell accumulation at 0.002 ug/ml. Format: functional, Cricetulus griseus. Summed up: as §3
Data set [11] in a line: Antitumor activity against mouse Gardner lymphosarcoma allografted in C3H mouse assessed as tumor growth inhibition at 0.30 mg/kg, ip administered daily for 8 to 10 days. Format: functional. As to conditions: route intraperitoneal, read-out: TGI. Summed up:
as §1

The test system of data set [12] is B16. The data set can be described thus: Antitumor activity against mouse B16 cells allografted in C57BL/6 mouse assessed as prolongation of host survival at 0.90 mg/kg, ip administered on days 1,5 and 9. It is filed as functional. The settings on record: route intraperitoneal. The procedure, abridged: (§4)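 B16 melanoma cells (10⁶ inoculum) implanted ip in C57BL/6 mice; groups of 10. Sulfate salts unless noted, given ip on days 1, 5 and 9. Single test. Survival prolongation is expressed as percent versus controls, with survivors counted on day 60. Toxic means deaths of ≥5 of 10 animals before the first control death.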

For data set [13], the system named is Mus musculus. The data set can be described thus: Toxicity in C57BL/6 mouse allografted with mouse B16 cells assessed as animal death at 1.20 mg/kg, ip administered on days 1,5 and 9. Format: organism-based. As to conditions: in vivo, 1.2 mg/kg. Also on record: dose 1.2 mg/kg, route intraperitoneal. The procedure, abridged: as §4
The nature of data set [14]: Antitumor activity against mouse Gardner lymphosarcoma allografted in C3H mouse assessed as tumor growth inhibition at 0.40 mg/kg, ip administered daily for 8 to 10 days. Format: functional. The settings on record: route intraperitoneal, read-out: TGI. Summed up: as §1
For data set [15], the system named is B16. The data set can be described thus: Antitumor activity against mouse B16 cells allografted in C57BL/6 mouse assessed as prolongation of host survival at 0.60 mg/kg, ip administered on days 1,5 and 9. It is filed as functional. The settings on record: route intraperitoneal. The procedure, abridged: as §4
Data set [16] in a line: Antitumor activity against mouse P1534 cells allografted in DBA2 mouse assessed as tumor growth inhibition at 0.20 mg/kg, ip administered daily for 8 to 10 days. It is filed as functional. The settings on record: route intraperitoneal, read-out: TGI. The procedure, abridged: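 P1534(J) leukemia implanted sc in DBA2 mice; sulfate salts dosed ip daily for 8–10 days. Growth inhibition scored –, 0–25%; +, 26–50%; ++, 51–75%; +++, 76–100%; T, lethal to ≥5 of 10 animals per group. Average of one or more tests.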

A short description of data set [17]: Antitumor activity against mouse Ridgway osteogenic sarcoma allografted in AKR mouse assessed as tumor growth inhibition at 0.10 mg/kg, ip administered daily for 8 to 10 days compound treatment commenced 8 days after tumor implantation. Format: functional. The settings on record: route intraperitoneal, read-out: TGI.
Data set [18] deals with Mus musculus. The data set can be described thus: Toxicity in AKR mouse allografted with mouse Ridgway osteogenic sarcoma assessed as lethality at 0.20 mg/kg, ip administered daily for 8 to 10 days compound treatment commenced 8 days after tumor implantation. As to conditions: in vivo, 0.2 mg/kg. Format: organism-based. Also on record: dose 0.2 mg/kg, route intraperitoneal. Summed up: as §2

Regarding `CC[C@]1(O)C[C@H]2CN(CCc3c([nH]c4ccccc34)[C@@](C(=O)OC)(c3cc4c(cc3OC)N(C)[C@H]3[C@@](O)(C(=O)NCCOC(C)=O)[C@H](O)[C@]5(CC)C=CCN6CC[C@]43[C@@H]65)C2)C1.O=S(=O)(O)O`, the inhibition in vivo at 0.1 mg/kg in data set [1] stood at 51%. For the same compound, the inhibition in vivo at 0.2 mg/kg in data set [2] and in data set [3] was 76% in each case. Moreover, the inhibition in vivo at 0.05 mg/kg in data set [4] worked out at 26%. For the same compound, the Activity entry with Mus musculus [5] and in the data set with Mus musculus [6] was “Toxic” throughout.
Turning to `CC[C@]1(O)C[C@H]2CN(CCc3c([nH]c4ccccc34)[C@@](C(=O)OC)(c3cc4c(cc3OC)N(C)[C@H]3[C@@](O)(C(N)=O)[C@H](OC(C)=O)[C@]5(CC)C=CCN6CC[C@]43[C@@H]65)C2)C1.O=S(=O)(O)O`, the Activity is on record as 15% in the data set with CHO [7], 40% with CHO [8], “Toxic” with Mus musculus [9] and 3% in the data set with CHO [10].
`CCCC(=O)OCCNC(=O)[C@@]1(O)[C@H](O)[C@]2(CC)C=CCN3CC[C@@]4(c5cc([C@@]6(C(=O)OC)C[C@@H]7CN(CCc8c6[nH]c6ccccc86)C[C@](O)(CC)C7)c(OC)cc5N(C)[C@@H]14)[C@@H]32.O=S(=O)(O)O`: the inhibition in vivo at 0.1 mg/kg in data set [1] was 51%. Moreover, the inhibition in vivo at 0.2 mg/kg in data set [2] and in [3] was 76% each time. The inhibition in vivo at 0.05 mg/kg in data set [4] was determined as 0%. Also, the Activity result in the data set on Mus musculus [5] and with Mus musculus [6] was “Toxic” each time.
Regarding `CC[C@]1(O)C[C@H]2CN(CCc3c([nH]c4ccccc34)[C@@](C(=O)OC)(c3cc4c(cc3OC)N(C)[C@H]3[C@@](O)(C(=O)NCCS)[C@H](O)[C@]5(CC)C=CCN6CC[C@]43[C@@H]65)C2)C1.O=S(=O)(O)O`, the inhibition in vivo at 0.1 mg/kg in data set [1] was 0%. Also, in data set [2], the inhibition in vivo at 0.2 mg/kg was 26%. Moreover, the inhibition in vivo at 0.3 mg/kg in data set [11] was found to be 51%. Further, the survival at 0.9 mg/kg in the data set on B16 [12] worked out at 141%. The Activity result with Mus musculus [13] is on record as “Toxic”. Moreover, the inhibition in vivo at 0.4 mg/kg in [14] is 76%. The survival at 0.6 mg/kg in the data set with B16 [15] worked out at 170%.
On to `CC[C@]1(O)C[C@H]2CN(CCc3c([nH]c4ccccc34)[C@@](C(=O)OC)(c3cc4c(cc3OC)N(C)[C@H]3[C@@](O)(C(=O)NC)[C@H](OC(C)=O)[C@]5(CC)C=CCN6CC[C@]43[C@@H]65)C2)C1.O=S(=O)(O)O`, for which the inhibition in vivo at 0.2 mg/kg in data set [16] is 51%. In addition, the Activity result in the data set with Mus musculus [9] is recorded as “Toxic”.
For the compound `CCNC(=O)[C@@]1(O)[C@H](O)[C@]2(CC)C=CCN3CC[C@@]4(c5cc([C@@]6(C(=O)OC)C[C@@H]7CN(CCc8c6[nH]c6ccccc86)C[C@](O)(CC)C7)c(OC)cc5N(C)[C@@H]14)[C@@H]32.O=S(=O)(O)O`, the inhibition in vivo at 0.1 mg/kg in [1] and in data set [17] was 0% throughout. In addition, in data set [2], the inhibition in vivo at 0.2 mg/kg turned out to be 76%. Besides, the Activity entry with Mus musculus [18], with Mus musculus [5] and with Mus musculus [6] was “Toxic” in each case.
